Consider 21 compounds from ChEMBL document CHEMBL1140094, “Novel microtubule-interacting phenoxy pyridine and phenyl sulfanyl pyridine analogues for cancer therapy” (J Med Chem, 2008).

The structures appear in SMILES notation. pIC50: −log10 of the molar value. Calls of active or inactive are those of the source. The calls are words filed in the database; no cut-off is given here.

For orientation: pIC50 means the IC50 on a negative log10 scale, so that one unit is a factor of ten. A word on the inhibition: it is the percentage by which the read-out fell short of the control. Read a low inhibition as a weak effect. As a reminder, the residual activity is the share of the control activity or signal that is left under treatment. Higher therefore signals much activity left.

For assay [1], the system named is PANC-1. The experiment in a line: Growth inhibition of human Panc1 cells at 1 uM after 96 hrs by MTT assay relative to control. It counts as functional. The conditions noted are these: PANC-1, 96 h, values are per cent of control. The procedure, abridged:
(§1)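 MTT initial screen of Panc1 and HS766T human pancreatic cancer cells at 1 and 10 μM; growth expressed as percent of untreated control with SD.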
A general note: Formazan colour is commonly taken as a measure of viable cells.

Assay [2] relates to PANC-1. Briefly: Growth inhibition of human Panc1 cells at 10 uM after 96 hrs by MTT assay relative to control. Format: functional. The conditions noted are these: PANC-1, 96 h, values are per cent of control. The procedure, abridged:
as §1

Assay [3] in a line: Growth inhibition of human HS766T cells at 1 uM after 96 hrs by MTT assay relative to control. It counts as functional. The conditions noted are these: Hs 766, 96 h, values are per cent of control. The procedure, abridged:
as §1

A short description of assay [4]: Growth inhibition of human HS766T cells at 10 uM after 96 hrs by MTT assay relative to control. Format: functional. The settings on record: Hs 766, 96 h, values are per cent of control. An outline of the steps:
as §1

The subject of assay [5] is PANC-1. Briefly: Growth inhibition of human Panc1 cells after 96 hrs by MTT assay relative to control. The conditions noted are these: PANC-1, 96 h. Format: functional, cell-based.
A short description of assay [6]: Growth inhibition of human HS766T cells after 96 hrs by MTT assay relative to control. Format: functional, cell-based. The settings on record: Hs 766, 96 h.
Assay [7] has as its system MCF7. The experiment in a line: Cell cycle arrest in human MCF7 cells assessed as accumulation at G2/M phase at 5 uM after 15 hrs by propidium iodide staining. Format: functional. An outline of the steps:
(§2)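 MCF7 breast cancer cells treated 15 h at 5 μM; colcemid 0.1 μg/mL (about 0.25 μM) as positive control. Cells harvested and fixed, DNA labeled with propidium iodide, mitotic cells labeled with monoclonal MPM2 (phospho-epitopes at mitosis onset); flow cytometry. PI scans gated M1 G1, M3 S, M2 G2/M; mitotic fold increase versus untreated.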

For assay [8], the system named is MCF7. The experiment in a line: Cell cycle arrest in human MCF7 cells assessed as accumulation at G2/M phase at 5 uM after 15 hrs by MPM2 antibody labeling. It counts as functional. The procedure, abridged:
as §2

Assay [9] can be described thus: Inhibition of tubulin polymerization at 4 to 5 uM relative to control. An outline of the steps:
(§3)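 Turbidity-monitored tubulin assembly; extent of assembly at 20 min compared with no-compound control.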

Assay [10] in a line: Inhibition of tubulin polymerization relative to control. The settings on record: values are per cent of control. An outline of the steps: as §3
Assay [11] can be described thus: Inhibition of tubulin polymerization assessed as effect on maximum propogation rate.
The test system of assay [12] is MCF7. The experiment in a line: Induction of microtubule disassembly in human MCF7 cells assessed as prometaphase cell cycle arrest at 5 uM after 15 hrs by immunofluorescence staining. Format: functional, cell-based. An outline of the steps:
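MCF7 cells exposed 15 h to 5 μM compound, colcemid 0.25 μM as positive control, untreated controls. Anti-α-tubulin primary with Alexa-568 secondary, DNA counterstained with DAPI; immunofluorescence microscopy scoring microtubule loss, mitotic stage (prometaphase arrest) and micronuclei in interphase cells.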

A further assay relates to SK-OV-3. The experiment in a line: Cytotoxicity against paclitaxel-resistant human SKOV3 cells after 7 days by MTT assay. Format: functional, cell-based.
A short description of assay [13]: Inhibition of tubulin polymerization.

Consider `C=CCNC(=O)c1cccc(Sc2ccc(NC(=O)NC(=O)c3ccccc3[N+](=O)[O-])cc2)c1`, for which the viability, % of control at 1 µM with PANC-1 [1] was 70%; in assay [3], 50%. Further, the viability, % of control at 10 µM in the assay on PANC-1 [2] was determined as 44%; in assay [4], 27%.

Turning to `O=C(NC(=O)c1ccccc1)Nc1ccc(Sc2cccc(C(=O)NCc3ccccc3)c2)cc1`, the viability, % of control at 1 µM in the assay with PANC-1 [1] stood at 67%; in [3], 79%. Also, the viability, % of control at 10 µM was found to be 53% in the assay on PANC-1 [2] and 73% in assay [4].

In the case of `COc1ccc(C(=O)NC(=O)Nc2ccc(Sc3cccc(C(=O)NCc4ccccc4)c3)cc2)c(Cl)c1OC`, the viability, % of control at 1 µM stood at 89% in the assay on PANC-1 [1] and 97% in [3]. For the same compound, the viability, % of control at 10 µM came to 51% with PANC-1 [2] and 75% in [4].

Turning to `C=CCNC(=O)c1cccc(Oc2ccc(NC(=O)NC(=O)c3ccccc3[N+](=O)[O-])cc2)c1`, the figures for the viability, % of control at 1 µM (with PANC-1 [1]; in [3]) were 76% and 55%, respectively. For the same compound, the viability, % of control at 10 µM in the assay on PANC-1 [2] worked out at 55%; in assay [4], 30%.

Turning to `C=CCNC(=O)c1cccc(Oc2ccc(NC(=O)NC(=O)c3cc(OC)cc(OC)c3)cc2)c1`, the results for the viability, % of control at 1 µM (in the assay on PANC-1 [1]; in assay [3]) were 58% and 107%, respectively. Also, the viability, % of control at 10 µM is 68% with PANC-1 [2] and 64% in [4].

With `CNC(=O)c1cccc(Sc2ccc(NC(=O)NC(=O)c3ccc(OC)c(OC)c3Cl)cc2)c1`, the negative logarithm of the IC50 (pIC50) in the assay with PANC-1 [5] was 6.15; in assay [6] it was 6.30; in assay [11], 5.77. For the same compound, the viability, % of control at 1 µM with PANC-1 [1] was 35%; in [3], 30%. Also, the viability, % of control at 10 µM turned out to be 33% in the assay on PANC-1 [2] and 21% in assay [4]. Further, the Activity in the assay on MCF7 [7] came to 75.71%; with MCF7 [8], 47.23%. The compound further yielded an inhibition in assay [9] of 50%. The residual activity in assay [10] stood at 40%. Moreover, the result with MCF7 [12] and in the assay with SK-OV-3 was Active.

`COc1cc2c(c(OC)c1OC)-c1ccc(OC)c(=O)cc1[C@@H](NC(C)=O)CC2` [COLCHICINE] gave a pIC50 in assay [13] of 5.66.

For `CCCCCCCCCCNC(=O)c1cccc(Sc2ccc(NC(=O)NC(=O)c3ccc(OC)c(OC)c3Cl)cc2)c1`, the figures for the viability, % of control at 1 µM (in the assay on PANC-1 [1]; in [3]) were 63% and 79%, respectively. The viability, % of control at 10 µM in the assay with PANC-1 [2] turned out to be 51%; in assay [4], 62%.

`C=CCNC(=O)c1cccc(Sc2ccc(NC(=O)NC(=O)c3ccc(OC)c(OC)c3Cl)cc2)c1`: the viability, % of control at 1 µM is 88% in the assay with PANC-1 [1] and 101% in [3]. Moreover, the viability, % of control at 10 µM amounted to 44% with PANC-1 [2] and 23% in assay [4].

For `CNC(=O)c1cccc(Sc2ccc(NC(=O)NC(=O)c3ccccc3[N+](=O)[O-])cc2)c1`, the viability, % of control at 1 µM with PANC-1 [1] amounted to 60%; in assay [3], 63%. Besides, the viability, % of control at 10 µM turned out to be 38% in the assay with PANC-1 [2] and 23% in assay [4].

Turning to `C=CCNC(=O)c1cccc(Oc2ccc(NC(=O)NC(=O)c3ccccc3)cc2)c1`, the viability, % of control at 1 µM amounted to 66% in the assay on PANC-1 [1] and 76% in assay [3]. The figures for the viability, % of control at 10 µM (with PANC-1 [2]; in assay [4]) were 51% and 70%, respectively.

In the case of `CNC(=O)c1cccc(Sc2ccc(NC(=O)NC(=O)c3ccccc3)cc2)c1`, the viability, % of control at 1 µM was 65% in the assay on PANC-1 [1] and 77% in assay [3]. Further, the viability, % of control at 10 µM with PANC-1 [2] came out at 41%; in assay [4], 26%.

On to `C=CCNC(=O)c1cccc(Oc2ccc(NC(=S)NC(=O)c3ccccc3)cc2)c1`, for which the results for the viability, % of control at 1 µM (with PANC-1 [1]; in assay [3]) were 97% and 88%, respectively. Also, the viability, % of control at 10 µM with PANC-1 [2] came to 68%; in [4], 73%.

Turning to `C=CCNC(=O)c1cccc(Sc2ccc(NC(=O)NC(=O)c3cc(OC)cc(OC)c3)cc2)c1`, the viability, % of control at 1 µM in the assay with PANC-1 [1] amounted to 62%; in assay [3], 105%. In addition, the viability, % of control at 10 µM was 41% with PANC-1 [2] and 87% in [4].

As to `C=CCNC(=O)c1cccc(Oc2ccc(NC(=O)NC(=O)c3ccccc3Cl)cc2)c1`, the pIC50 was 6.10 with PANC-1 [5], 6.82 in assay [6] and 5.40 in [11]. Moreover, the viability, % of control at 1 µM in the assay on PANC-1 [1] was 47%; in [3], 36%. The viability, % of control at 10 µM with PANC-1 [2] came to 38%; in assay [4], 23%. For the same compound, the Activity came to 67.49% in the assay on MCF7 [7] and 38.29% in the assay with MCF7 [8]. The result in the assay with MCF7 [12] was Active.

As for `O=C(NC(=O)c1ccccc1Cl)Nc1ccc(Sc2cccc(C(=O)NCc3ccccc3)c2)cc1`, the viability, % of control at 1 µM amounted to 86% in the assay on PANC-1 [1] and 95% in assay [3]. Moreover, the viability, % of control at 10 µM with PANC-1 [2] came to 66%; in [4], 74%.

As for `C=CCNC(=O)c1cccc(Sc2ccc(NC(=O)NC(=O)c3ccccc3Cl)cc2)c1`, the viability, % of control at 1 µM with PANC-1 [1] is 69%; in assay [3], 109%. Further, the viability, % of control at 10 µM was 46% in the assay with PANC-1 [2] and 36% in assay [4].

`C=CCNC(=O)c1cccc(Oc2ccc(NC(=O)NC(=O)c3ccc(OC)c(OC)c3Cl)cc2)c1`: the viability, % of control at 1 µM in the assay on PANC-1 [1] came out at 61%; in assay [3], 67%. Also, the viability, % of control at 10 µM turned out to be 53% in the assay on PANC-1 [2] and 50% in assay [4].

For the compound `CCCCCCCCCCNC(=O)c1cccc(Sc2ccc(NC(=O)NC(=O)c3cc(OC)cc(OC)c3)cc2)c1`, the viability, % of control at 1 µM with PANC-1 [1] came to 74%; in assay [3], 77%. Besides, the viability, % of control at 10 µM worked out at 58% with PANC-1 [2] and 66% in assay [4].

In the case of `CCCCCCCCCCNC(=O)c1cccc(S(=O)(=O)c2ccc(NC(=O)NC(=O)c3cc(OC)cc(OC)c3)cc2)c1`, the results for the viability, % of control at 1 µM (in the assay on PANC-1 [1]; in [3]) were 48% and 71%, respectively. Further, the viability, % of control at 10 µM in the assay on PANC-1 [2] is 43%; in assay [4], 56%.

On to `CNC(=O)c1cccc(Sc2ccc(NC(=O)NC(=O)c3cc(OC)cc(OC)c3Cl)cc2)c1`, for which the values for the viability, % of control at 1 µM (in the assay on PANC-1 [1]; in assay [3]) were 77% and 54%, respectively. The viability, % of control at 10 µM amounted to 52% in the assay with PANC-1 [2] and 31% in assay [4].
